TNAP inh no acc – TNAP (human) inhibition, acceptor-free conditions. P05186. purified TNAP, CDP-star luminescence, 30 min. inhibition, % at 20 µM. hit rate 0.26% among 200,000;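 active = tissue-nonspecific alkaline phosphatase inhibition above about 50% at 20 µM in the single-dose screen, limit read from the data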;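 note: 0% = DMSO negative control and 100% = EDTA positive control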
Target sequence (P05186 whole entry, looked up): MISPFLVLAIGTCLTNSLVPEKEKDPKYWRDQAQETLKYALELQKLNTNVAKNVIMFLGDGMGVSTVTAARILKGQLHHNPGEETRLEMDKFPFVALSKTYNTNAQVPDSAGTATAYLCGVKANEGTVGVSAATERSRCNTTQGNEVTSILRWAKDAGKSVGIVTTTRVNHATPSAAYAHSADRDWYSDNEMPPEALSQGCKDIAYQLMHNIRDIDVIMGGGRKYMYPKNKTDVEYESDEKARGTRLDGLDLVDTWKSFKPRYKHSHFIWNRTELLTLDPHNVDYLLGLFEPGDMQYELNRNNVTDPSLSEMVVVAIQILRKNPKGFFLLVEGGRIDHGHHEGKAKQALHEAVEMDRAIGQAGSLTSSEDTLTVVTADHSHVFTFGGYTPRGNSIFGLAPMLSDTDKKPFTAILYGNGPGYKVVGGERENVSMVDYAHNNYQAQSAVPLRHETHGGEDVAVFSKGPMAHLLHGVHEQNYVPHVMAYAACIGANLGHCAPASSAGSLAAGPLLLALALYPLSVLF
L major viab – reduces viability of Leishmania major promastigotes | resazurin fluorescence viability | inhibition, % at 10 µM | hit rate 9% among 200,000 | AID 1063; in the data active = inhibition above about 50%;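 note: promastigotes grown with compound for 44 hours at 28 °C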
PTEN del growth – PTEN-deleted cell growth suppression | HCT116 PTEN-null viability, CellTiter-Glo, 60 h; hits give low values | hit rate 1.2% among 140,000 | viability, % at 10 µM;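 active = viability at or below a set limit, 4 SD under the median of all tested compounds, cut at about 3.7% in these data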;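 note: PTEN knockout HCT116 line with beta catenin targeted HCT116 as companion control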
bCat KO growth – beta-catenin-lacking colon tumor cell growth suppression; HCT116 beta-catenin knockout viability, CellTiter-Glo, 60 h; hits give low values; viability, % at 10 µM; hit rate 1.5% among 140,000; AID 818;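 active = viability at or under a set limit, the compound median less 4 SD, cut at about 6% in these data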;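 note: 0% = Hyamine 1622 control at 20 µM and 100% = untreated cell control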
TNAP act hi DEA – activators of human TNAP at high phosphate acceptor concentration | 200,000 tested, under 10 active | P05186 | AID 1136 | activation factor at 20 µM | purified TNAP, CDP-star luminescence, 1 M DEA, 30 min; hits give high values; 0 = EDTA background, 1 = DMSO-only activity;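 active = activation factor at least 2 at 20 µM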
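Assay system: human TNAP; Input: enzyme diluted 1/800 final; Reagent: CDP-star luminogenic substrate at 100 µM final; Timing: 30 min, room temperature; Signal: luminescence; Evaluation: TNAP activation factor scaled between EDTA and DMSO control wells.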
TNAP inh hi DEA – TNAP (human) inhibition, high acceptor. P05186. purified TNAP, CDP-star luminescence, 1 M DEA. inhibition, % at 20 µM. hit rate 0.03% among 200,000;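 active = over 50% inhibition of tissue-nonspecific alkaline phosphatase at 20 µM in the single-dose screen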;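 note: plate controls were DMSO wells for no effect and EDTA-quenched wells as full inhibition for full effect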
Lmaj promast 1uM – blocks Leishmania major promastigote growth at 1 uM, repeat screen. shares compounds with L major viab. L. major promastigote growth, resazurin fluorescence, 48 h. inhibition, % at 1 µM. hit rate 13% among 1,100;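 active = inhibition above about 50% in both repeat tests, limit read from the data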
* hit, by the source's call; x = no result shown. Sampled rows, rich in hits. Any-hit rate of the full collection: about 9.6%.

SMILES	TNAP inh no acc	L major viab	PTEN del growth	bCat KO growth	TNAP act hi DEA	TNAP inh hi DEA	Lmaj promast 1uM
Oc1ccccc1-c1nc(N2CCN(Cc3ccccc3)CC2)c2ccccc2n1	-7	19	72	77	1	-1	x
CC(NC(=O)c1ccc(F)cc1)c1ccc(F)cc1 (stereo not given)	-3	56*	95	93	1	-2	x
N=c1c2c(n(Cc3ccccc3)c3c1CCC3)CCC2	3	100*	11	11	1.1	-8	94*
C1=Nc2ccccc2CN1c1ccccc1	-9	85*	98	89	1.1	-6	-8
Cc1ccc(SC(C)C(=O)Nc2cccnc2)cc1 (stereo not given)	-6	-3	91	107	1.1	-6	x
CCC[n+]1c(C)sc2c3c(ccc21)CCCC3	33	100*	x	x	1	-2	35
O=[N+]([O-])c1ccc(/C=N/NC(=S)Nc2ccccc2F)o1	2	25	79	86	1	4	x
N#Cc1cc2sc3nnc(-c4ccncc4)n3c2cc1C#N	-13	54*	13	6	1.1	-5	17
CC(C)(C)[C@]1(O)CCN2C[C@H]3c4ccccc4CCc4cccc(c43)[C@@H]2C1	-5	57*	60	62	1	-1	15
O=C(NC(=S)N(CCO)Cc1ccccc1)c1cc(Br)ccc1Cl	0	-3	x	x	1	0	x
O=c1[nH][nH]cc1C=Nc1ccccc1O	-164	98*	57	59	1	-1	-4
CCC(=O)c1ccc(OCC(O)CN2CCOCC2)cc1 (stereo not given)	-9	-6	100	101	1.1	-5	x
COc1ccc(OCCSc2nnc(C(C)NC(=O)c3ccccc3F)n2C)cc1 (stereo not given)	-13	-2	x	x	1	-1	x
Nc1ccc2nn(-c3ccccc3)nc2c1	-9	81*	x	x	1	0	-22
CC(C)CCN(C)C1CCN(S(=O)(=O)c2cccc(C(F)(F)F)c2)CC1	-5	93*	90	90	1	-3	80*
Cc1sc2c(c1C)c(=O)nc1n2Cc2ccccc2-1	-9	82*	106	98	1	-2	1
COc1ccc(NC(=O)COC(=O)C2CCC(C(C)(C)C)CC2)c([N+](=O)[O-])c1 (stereo not given)	-10	2	90	91	1	0	x
CCN(CC)C(=O)Cn1cc(C(=O)C(=O)NCCCn2ccnc2)c2ccccc21	3	-4	x	x	1	1	x
CCN1CCN(CCOc2ccccc2OCc2ccccc2)CC1	-9	9	x	x	1.1	-5	x
CC1=NN(c2ccc(C)cc2)C(=O)/C1=C\c1ccc(Br)s1	11	99*	79	75	1	4	20
C/C(=N\OCC(=O)NCC(F)(F)F)c1cc2ccccc2o1	-13	56*	102	99	1.1	-5	-2
Cc1ccc(CNC(=O)c2cccc(OCc3c(C)noc3C)c2)cc1	-7	80*	79	77	1	-4	34
COc1ccccc1CO/N=C/c1cccn1-c1nccc(N(C)C)c1C#N	-8	71*	91	92	1	3	-13
NS(=O)(=O)c1ccc(N/N=C2/CCCCC2C2CCCCC2)c([N+](=O)[O-])c1 (stereo not given)	0	23	2.5*	1.7*	0.9	10	x
CCC(=O)NC(=S)Nc1ccc(NC(=O)c2ccc([N+](=O)[O-])cc2Cl)cc1	-13	-1	88	82	1	1	x
SMILES	TNAP inh no acc	L major viab	PTEN del growth	bCat KO growth	TNAP act hi DEA	TNAP inh hi DEA	Lmaj promast 1uM
COc1ccc(/C=N/N=C2/CC(C)(C)Cc3n[nH]c(=O)cc32)cc1	-4	1	x	x	1	3	x
COc1ccccc1NC(=O)Cn1nnc(-c2ccccc2NC(=O)c2cnccn2)n1	2	26	x	x	1.1	-5	x
Cc1ccnc(NC(=S)NC(=O)c2cccs2)c1	4	-2	84	81	1	2	x
CCc1c(C)sc(NC(=O)c2ccco2)c1C(=O)N1CCCCC1	-9	53*	89	85	1	0	-5
CCc1cc2c(nc1CC)CCN(CC/C(C)=N/O[C@@H](C)c1cc(-c3c(C)cc(C)cc3C)no1)C2	-7	92*	32	21	1.1	-8	-15
CNCCCN1c2ccccc2CCc2ccccc21	-9	82*	72	74	1	-3	-1
Cc1ccc(-c2cc(-c3n[nH]c(=S)o3)c3ccccc3n2)cc1	5	56*	101	99	1	0	-10
Cc1nn(C)c(C)c1/C=N/N=C1\CCC2C3CCc4cc(O)ccc4C3CCC12C (stereo not given)	-5	98*	6	3.1*	1	-2	2
Cc1ccc2c(c1)c(=O)c1c3n2CCN(C(=O)CCl)C3CC1 (stereo not given)	8	100*	93	92	1	-3	57*
CNC(=S)NC1CC2CCCC(C1)N2Cc1ccco1 (stereo not given)	-13	8	105	98	1.1	-8	x
CCn1c(COc2cccc3cccnc23)nnc1SCC(=O)O	-14	-5	100	105	1	-3	x
O=C(CSc1nnc(-c2ccccc2O)n1-c1ccccc1)Nc1cccc(C(=O)O)c1	-11	29	x	x	1	-4	x
Cc1ccc(-n2nnnc2C(Cl)c2nnnn2-c2ccc(C)cc2)cc1	-11	99*	1.1*	1.6*	1	2	32
O=S(=O)(c1ccc(OCC(O)CNC23CC4CC(CC(C4)C2)C3)c(Cl)c1)N1CCOCC1 (stereo not given)	-5	94*	x	x	1	-3	x
N#CCCn1nc(-c2ccccc2)cc1Nc1ccccc1NC(=O)c1cccs1	-8	59*	68	75	1.1	-7	x
CCc1nn(CC(=O)Nc2ccc(Br)c(C)c2)c(=N)s1	0	7	x	x	1	-2	x
C/C(=C(\C#N)C(=O)NCCN1CCOCC1)N(C)C	-7	-8	95	92	1	-1	x
Cc1nnc2sc(SCc3ccccc3)nn2c1=O	-26	-5	103	90	1	-1	x
Cc1ccc(S(=O)(=O)N2CCCC2c2nc3ccccc3s2)cc1 (stereo not given)	-9	-6	80	84	1	-4	x
CCOc1ccc(N(CC)S(=O)(=O)c2ccc3c(c2)oc(=O)n3C)cc1	-4	57*	61	64	1	2	-12
CCOC(=O)N(NC(=O)C(O)(CC(C)C)CC(C)C)c1ccccc1	-11	-2	77	76	1	-4	x
O=C(Nc1ccc(C(=O)O)cc1)/C(=C\c1ccc([N+](=O)[O-])cc1)NC(=O)c1ccc(Br)cc1	5	1	x	x	1	5	x
Oc1ccc(/C=N/Nc2cc(N3CCCC3)nc(N3CCCC3)n2)cc1	-3	13	76	72	1	2	x
COc1ccc2c(C)nc(Nc3nc(C)cc(C)n3)nc2c1	-11	22	83	81	1	-2	x
COCCNCCCCOc1c(Cl)cc(C)cc1Br	-2	98*	63	57	1	3	x

Screening results as filed in PubChem.
